Assay results taken from ChEMBL document CHEMBL1144404, “Aminoimidazolylmethyluracil analogues as potent inhibitors of thymidine phosphorylase and their bioreductive nitroimidazolyl prodrugs” (J Med Chem, 2005).

Experiments:
[1] = Half-life was measured in mice after oral administration of 20 mg/kg; format: ADME, organism-based; parameters: dose 20 mg/kg, route oral; conditions: mouse, in vivo
How it was run: (§1)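 Mice given a single dose by ip (10 mg/kg), oral (20 mg/kg) or iv (2 mg/kg) route. Blood sampled over 24 h after dosing; plasma analysed for parent compound. PK parameters (Cmax, Tmax, AUC, T1/2, F, C0, Cl, Vdss) derived from plasma concentration-time profiles.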

[2] = Area under concentration-time curve for the compound was measured in mice after intraperitoneal administration of 10 mg/kg; format: ADME, organism-based; parameters: dose 10 mg/kg, route intraperitoneal; conditions: mouse, in vivo, ip; how it was run: as §1
[3] = Maximum time to attain Cmax in mice after oral administration of 20 mg/kg; format: ADME, organism-based; parameters: dose 20 mg/kg, route oral; conditions: mouse, in vivo; how it was run: as §1
[4] = Area under concentration-time curve for the compound was measured in mice after intravenous administration of 2 mg/kg; format: ADME, organism-based; parameters: dose 2 mg/kg, route intravenous; conditions: mouse, in vivo; how it was run: as §1
[5] = Maximum time to attain Cmax in mice after intraperitoneal administration of 10 mg/kg; format: ADME, organism-based; parameters: dose 10 mg/kg, route intraperitoneal; conditions: mouse, in vivo, ip; how it was run: as §1
[6] = Maximum concentration was measured in mice after intraperitoneal administration of 10 mg/kg; format: ADME, organism-based; parameters: dose 10 mg/kg, route intraperitoneal; conditions: mouse, in vivo, ip; how it was run: as §1
[7] = Bioavailability in mouse (dose 20 mg/kg p.o.); format: ADME, organism-based; conditions: in vivo, po; how it was run: as §1
[8] = Area under concentration-time curve for the compound was measured in mice after oral administration of 20 mg/kg; format: ADME, organism-based; parameters: dose 20 mg/kg, route oral; conditions: mouse, in vivo; how it was run: as §1
[9] = Concentration at time 0 was measured in mice after intravenous administration of 2 mg/kg; format: ADME, organism-based; parameters: dose 2 mg/kg, route intravenous; conditions: mouse, in vivo; how it was run: as §1
[10] = Bioavailability in mouse (dose 2 mg/kg i.v.); format: ADME, organism-based; conditions: in vivo, iv; how it was run: as §1
[11] = Bioavailability in mouse (dose 10 mg/kg i.p.); format: ADME, organism-based; conditions: in vivo, ip; how it was run: as §1
[12] = Half-life was measured in mice after intravenous administration of 2 mg/kg; format: ADME, organism-based; parameters: dose 2 mg/kg, route intravenous; conditions: mouse, in vivo; how it was run: as §1
[13] = Maximum plasma concentration in mice after oral administration of 20 mg/kg; format: ADME, organism-based; parameters: dose 20 mg/kg, route oral; conditions: mouse; how it was run: as §1
[14] = Steady state volume of distribution was measured in mice after intravenous administration of 2 mg/kg; format: ADME, organism-based; parameters: dose 2 mg/kg, route intravenous; conditions: mouse, in vivo, read-out: Vdss; how it was run: as §1
[15] = Half-life was measured in mice after intraperitoneal administration of 10 mg/kg; format: ADME, organism-based; parameters: dose 10 mg/kg, route intraperitoneal; conditions: mouse, in vivo, ip; how it was run: as §1
[16] = Clearance at time 0 was measured in mice after intravenous administration of 2 mg/kg; format: ADME, organism-based; parameters: dose 2 mg/kg, route intravenous; conditions: mouse, in vivo; how it was run: as §1
[17] = target: Thymidine phosphorylase (Escherichia coli K-12, UniProt P07650); test: Inhibitory concentration against thymidine phosphorylase of Escherichia coli
Sequence of Thymidine phosphorylase (Escherichia coli K-12, UniProt P07650) (P07650 whole entry): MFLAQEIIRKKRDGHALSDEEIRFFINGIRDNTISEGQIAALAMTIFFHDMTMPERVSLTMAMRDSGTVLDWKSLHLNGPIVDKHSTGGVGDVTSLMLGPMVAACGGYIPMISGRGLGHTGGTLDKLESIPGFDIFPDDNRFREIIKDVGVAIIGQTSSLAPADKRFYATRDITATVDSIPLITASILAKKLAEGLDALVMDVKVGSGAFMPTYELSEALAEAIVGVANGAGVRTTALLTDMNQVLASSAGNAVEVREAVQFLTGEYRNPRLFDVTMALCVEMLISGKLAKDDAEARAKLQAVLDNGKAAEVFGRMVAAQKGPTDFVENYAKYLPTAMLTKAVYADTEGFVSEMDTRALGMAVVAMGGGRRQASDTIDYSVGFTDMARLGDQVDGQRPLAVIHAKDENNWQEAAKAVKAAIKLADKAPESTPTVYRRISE

[18] = target: T1, Thymidine phosphorylase (Homo sapiens, UniProt P19971); test: Inhibitory concentration against human thymidine phosphorylase
T1 sequence (P19971 whole entry): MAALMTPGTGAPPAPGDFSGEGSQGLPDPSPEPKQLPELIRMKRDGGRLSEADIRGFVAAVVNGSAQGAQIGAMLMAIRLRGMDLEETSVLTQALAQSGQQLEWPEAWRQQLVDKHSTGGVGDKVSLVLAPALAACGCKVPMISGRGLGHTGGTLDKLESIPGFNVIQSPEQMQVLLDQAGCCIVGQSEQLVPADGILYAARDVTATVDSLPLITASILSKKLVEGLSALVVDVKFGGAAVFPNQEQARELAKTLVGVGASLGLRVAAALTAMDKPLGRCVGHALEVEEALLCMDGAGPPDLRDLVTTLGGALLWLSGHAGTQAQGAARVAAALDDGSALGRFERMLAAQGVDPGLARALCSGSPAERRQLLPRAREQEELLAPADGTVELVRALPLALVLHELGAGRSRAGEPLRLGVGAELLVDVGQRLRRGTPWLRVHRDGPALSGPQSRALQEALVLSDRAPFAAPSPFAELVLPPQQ

[19] = Maximum plasma concentration in mice after intraperitoneal administration of 10 mg/kg; format: ADME, organism-based; parameters: dose 10 mg/kg, route intraperitoneal; conditions: mouse, ip; how it was run: as §1

## Cl.N=C1CCCN1Cc1[nH]c(=O)[nH]c(=O)c1Cl [TIPIRACIL HYDROCHLORIDE]
[1]
  half-life: 102 min
[2]
  AUC: 1.658 µg/h/mL
[3]
  Tmax: 60 min
[4]
  AUC: 0.19 µg/h/mL
[5]
  Tmax: 4.98 min
[6]
  Cmax: 4450 ng/mL
[7]
  bioavailability: 52%
[8]
  AUC: 0.99 µg/h/mL
[9]
  C0: 942 ng/mL
[10]
  F: Not Active
[11]
  bioavailability: > 100%
[12]
  half-life: 6 min
[13]
  Cmax: 391 ng/mL
[14]
  Vd: 2.1 L/kg
[15]
  half-life: 48 min
[16]
  clearance: > 72 mL/min/kg

## O=[N+]([O-])c1cn(Cc2cc(O)nc(O)n2)cn1
[17]
  IC50: 13.8 µM
[18]
  IC50: 500 µM

## O=c1[nH]c(Cn2cnc([N+](=O)[O-])c2)c(Br)c(=O)[nH]1
[17]
  IC50: 6.6 µM
[18]
  IC50: 181 µM

## Nc1[nH]cc[n+]1Cc1[nH]c(=O)[nH]c(=O)c1Br
[1]
  half-life: 132 min
[2]
  AUC: 1.505 µg/h/mL
[3]
  Tmax: 60 min
[4]
  AUC: 0.292 µg/h/mL
[5]
  Tmax: 5 min
[7]
  bioavailability: 33%
[8]
  AUC: 0.968 µg/h/mL
[9]
  C0: 3750 ng/mL
[10]
  F: Not Active
[11]
  bioavailability: 103%
[12]
  half-life: 12 min
[13]
  Cmax: 350 ng/mL
[14]
  Vd: 1.3 L/kg
[19]
  Cmax: 5080 ng/mL
[15]
  half-life: 60 min
[16]
  clearance: > 72 mL/min/kg

## O=c1[nH]c(Cn2cnc([N+](=O)[O-])c2)c(Cl)c(=O)[nH]1
[17]
  IC50: 7 µM
[18]
  IC50: 200 µM

## Nc1c[n+](Cc2nc(O)nc(O)c2Cl)c[nH]1
[17]
  IC50: 7.3 µM

## Nc1c[n+](Cc2cc(O)nc(O)n2)c[nH]1
[17]
  IC50: 101 µM
[18]
  IC50: 143 µM

## Nc1c[n+](Cc2nc(O)nc(O)c2Br)c[nH]1
[17]
  IC50: 6.5 µM
